Screening data as filed in PubChem.
WT yeast gro inh: growth inhibition of WT yeast, mitochondrial fusion screen; mitochondrial fusion phenotypic screen, WT strain; inhibition, % at 10 µM; hit rate 2.1% among 190,000; in the data active = inhibition above about 58%; tested in S. cerevisiae
m-calpain inh: inhibitors of pig calpain II. purified calpain II, fluorogenic peptide substrate, 30 min. inhibition, % at 16 µM. hit rate 0.37% among 220,000. AID 1236;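 active = inhibition above about 50%, limit read from the data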
PMI act satM6P: increases human PMI activity with near-saturating mannose 6-phosphate | P34949 | coupled PMI enzyme assay, resazurin fluorescence, 20 min; active compounds read high; 1 = untreated enzyme, 0 = substrate-free blank | activation factor at 20 µM | hit rate 0.34% among 190,000;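 active = activation factor of 2 or more at 20 µM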
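Test system: human phosphomannose isomerase with PGI, G6PDH, diaphorase coupling enzymes; Amount: PMI at 15 ng/mL final; Reagent: Mannose-6-phosphate 1.0 mM (near-saturating) plus 0.22 mM NADP+; Timing: 20 min, room temperature; Technique: resorufin fluorescence at Ex 544/Em 590 nm; Dosing: 20 µM single dose.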
L major viab: inhibitors of Leishmania major promastigote growth. inhibition, % at 10 µM. Leishmania major promastigotes, resazurin fluorescence viability. AID 1063. hit rate 9% among 200,000; in the data active = inhibition above about 50%;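 note: promastigotes grown with compound for 44 hours at 28 °C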
PMI activator: increases human mannose-6-phosphate isomerase activity; P34949; purified human PMI, coupled resazurin fluorescence, 20 min; active compounds read high; 1 = vehicle control, 0 substrate-free wells; activation factor at 20 µM; hit rate 0.005% among 190,000; AID 1214;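 active = activation factor of 2 or more at 20 µM, relative to plate controls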
Rad51 HR inh: blocks human Rad51 in homologous recombination | hit rate 0.085% among 200,000 | inhibition, % at 10 µM | Q06609 | AID 1385 | hRad51 DNA strand exchange, fluorescence dequenching;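 active = inhibition above 40% at the single screening dose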
Target sequence (Q06609 whole entry, looked up): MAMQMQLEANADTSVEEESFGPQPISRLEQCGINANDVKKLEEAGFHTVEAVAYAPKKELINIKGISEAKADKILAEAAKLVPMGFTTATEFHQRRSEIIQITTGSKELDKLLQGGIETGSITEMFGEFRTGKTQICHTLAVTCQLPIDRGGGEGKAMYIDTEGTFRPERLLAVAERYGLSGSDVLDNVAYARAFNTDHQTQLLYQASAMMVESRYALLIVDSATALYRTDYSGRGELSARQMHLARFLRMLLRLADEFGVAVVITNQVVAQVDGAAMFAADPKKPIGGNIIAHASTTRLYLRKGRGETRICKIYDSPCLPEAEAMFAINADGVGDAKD
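Material: Human Rad51 nucleoprotein filaments preassembled on unlabelled ssDNA | Also added: Labelled 47-mer dsDNA for strand exchange | Dosing: Single dose, 10 µM final compound | Schedule: 30-min compound preincubation and 15-min exchange, both room temperature | Technique: Fluorescence dequenching at 485/520 nm | Measure: Percent inhibition relative to plate controls and blanks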
Numbers stand for hits; 0 = inactive; - = no result shown. In the library only some 9.8% were active in any assay of this set; here they are far more common.

SMILES | WT yeast gro inh | m-calpain inh | PMI act satM6P | L major viab | PMI activator | Rad51 HR inh
CC(C)(C)C(=O)Cn1ncc(Cl)c(Cl)c1=O | 0 | 0 | 0 | 0 | 0 | 0
CC(C)C(=O)Nc1cc(S(=O)(=O)Nc2ccc(Cl)cc2)ccc1Cl | 74 | 0 | 0 | 0 | 0 | 0
CCCCC(=O)Nc1cccc(C(=O)N/N=C/c2ccc(OC)cc2OC)c1 | 0 | 0 | 0 | 100 | 0 | 0
O=c1[nH]c(C(Cl)Cl)nc2sc3c(c12)CCN(Cc1ccccc1)C3 | 0 | 0 | 2.6 | 0 | 0 | 0
CN(C)c1cc[n+](CC(=O)Nc2c(Cl)cc(Cl)cc2Cl)cc1 | 0 | 0 | 0 | 0 | 0 | 0
OC1CCN(C(=S)Nc2ccc(Oc3ccccc3)cc2)CC1 | 0 | 0 | 0 | 0 | 0 | 0
O=C(COC(=O)CNC(=O)C1CCCCC1)Nc1ccc(Cl)cc1F | 0 | 0 | 0 | 0 | 0 | 0
CCOC(=O)N1C(=O)C2(CCCCC2)N(c2ccccc2Cl)C1=S | 77.1 | 0 | 0 | 0 | 0 | 0
Cc1c(NS(=O)(=O)c2cccc(C(=O)OCC(=O)N(C)C3CCCCC3)c2)c(=O)n(-c2ccccc2)n1C | 0 | 0 | 0 | 0 | 0 | 0
Cc1ccc(-c2nnc(CCC(=O)NCc3csc(C)n3)o2)s1 | - | 0 | - | - | - | 0
O=C(CNC(=O)c1ccc(S(=O)(=O)N2CCCC2)cc1)N/N=C/c1ccc(Cl)cc1Cl | 0 | 0 | 0 | 69.5 | 0 | 0
COc1ccc(-n2cc(CNCCN3CCOC3=O)c(-c3ccccc3Cl)n2)cc1 | - | 0 | - | - | - | 0
Cc1c(N2C(=O)c3cccc4cccc(c34)C2=O)c(=O)n(-c2ccccc2)n1C | 97 | 0 | 0 | 0 | 0 | 0
COc1cccc(-n2nnc3c(=O)n(CC(=O)N4CCC(Cc5ccccc5)CC4)cnc32)c1 | 0 | 0 | 0 | 94 | 0 | -
Cc1ccccc1Nc1nc(N)nc(CN2CCN(Cc3ccc4c(c3)OCO4)CC2)n1 | 0 | 0 | 0 | 0 | 0 | 0
C=CCNC(=O)/C(C#N)=C/c1c(N(Cc2ccccc2)Cc2ccccc2)nc2ccccn2c1=O | 0 | 0 | 0 | 76.0 | 0 | 0
CCc1ccc(NC(=O)c2ccc(C3SCC(=O)N3CCc3ccccc3)cc2)cc1 (stereo not drawn) | - | 0 | 0 | 93 | 0 | -
C=CCc1c(C)nc(SC)nc1Nc1ccc(C(C)=O)cc1 | 0 | 0 | 0 | 70.7 | 0 | 0
COC(=O)/C(=C\Nc1ccc(Oc2ccc(F)cc2F)nc1)NC(=O)c1ccccc1 | - | 0 | - | - | - | 0
O=C(Cn1ncc(Cl)c(Cl)c1=O)NCC1CCCCC1 | 0 | 0 | 0 | 0 | 0 | 0
O=C1NC(=O)/C(=C/c2cccc([N+](=O)[O-])c2)N1 | - | 0 | - | - | - | 0
COc1cccc(C2C(C(=O)Nc3nc4ccccc4s3)=C(C)NC3=C2C(=O)CC(C)(C)C3)c1OC (stereo not drawn) | 0 | 0 | 0 | 58.3 | 0 | 0
O=C(Nc1ccccc1C(F)(F)F)c1ccc(CN2CCC(Cc3ccccc3)CC2)cc1 | 0 | 0 | 0 | 64 | 0 | 0
O=C(CC1SC(=Nc2ccc(OC(F)F)cc2)N(CCC2=CCCCC2)C1=O)Nc1ccccc1F (stereo not drawn) | 0 | 0 | 0 | 96 | 0 | 0
CC1CC(NC(=O)N(C)C)N(C)C(=O)N1 (stereo not drawn) | 0 | 0 | 0 | 0 | 0 | -
SMILES | WT yeast gro inh | m-calpain inh | PMI act satM6P | L major viab | PMI activator | Rad51 HR inh
COc1ccc(CNc2nc3ccccc3n2CCN2CCCCC2)c(OC)c1 | 0 | 0 | 0 | 92 | 0 | 0
Cc1nn(CC(=O)Nc2ccc3c(c2)nc2n3CCN(C3CCCCC3)C2)c(=O)c2ccccc12 | 0 | 0 | 0 | 72 | 0 | -
O=C(c1ccc(Cl)cc1Cl)c1ncc(C(F)(F)F)cc1Cl | 0 | 0 | 0 | 0 | 0 | 0
CCCC(=O)NC(NC(=S)Nc1ccc(S(N)(=O)=O)cc1)C(Cl)(Cl)Cl (stereo not drawn) | 0 | 0 | 0 | 0 | 0 | 0
Cc1nc2ccc(S(=O)(=O)N(C)CC(=O)Nc3ccccc3F)cc2s1 | 0 | 0 | 0 | 0 | 0 | -
CCOC(=O)COc1ccsc1C(=O)OC | 0 | 0 | 0 | 0 | 0 | 0
COc1ccc(-c2csc3nc(-c4ccccc4)oc(=O)c23)cc1OC | 0 | 0 | - | 0 | - | 0
CC1=C(C)C(=O)NC(Nc2nc(C)c3cc(C)cc(C)c3n2)N1 (stereo not drawn) | - | - | - | 100.2 | - | -
CN(C)c1ccc(/C=C/c2nnnn2-c2ccccc2)cc1 | 0 | 0 | 0 | 56 | 0 | -
CCC1(c2ccc(Cl)cc2)NC(=S)N(c2ccc(C)c(C)c2)N1 (stereo not drawn) | - | 0 | - | - | - | -
CCN(CC)CCn1c(SCC(=O)NCCC2=CCCCC2)nc2c(sc3ccccc32)c1=O | 0 | 0 | 0 | 67.9 | 0 | 0
